Screening results: PubChem, several laboratories
HSP90 refold inh: blocks HSP90-mediated luciferase refolding in reticulocyte lysate. Rabbit reticulocyte lysate, luciferase refolding luminescence, 3 h. inhibition, % at 5.6 µM. 290,000 compounds, 0.91% hits;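 active = inhibition above the screen-wide mean plus 3 SD, computed separately per campaign, cut at about 16% in these data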;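 also: 0% = DMSO wells and 100% = 60 µM geldanamycin wells; inhibitors lower the luminescence because luciferase stays unfolded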
core dimer inh: blocks dimerization of HCV core protein; TR-FRET GST/Flag-core106 dimerization, 1536-well; inhibition, % at 5 µM; 300,000 compounds, 0.33% hits; AID 1899;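 active = inhibition above the mean of all tested compounds plus 3 SD, set per screening campaign, cut at about 45% in these data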
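Test system: GST/Flag-tagged HCV core106 proteins; Medium: KF-containing HEPES buffer, pH 7.45, DTT, CHAPS, BSA; Times: compound-protein-antibody incubation 4 h at 22.5 °C; Detection: TR-FRET 671 and 617 nm emission; Benchmarks: wells lacking GST-core106 and wells with excess unlabelled core106.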
DNA FID counter: counter-screen for HCV NS3 helicase inhibitors: DNA intercalator displacement. DNA fluorescent intercalator displacement, fluorescence. inhibition, % at 7.9 µM. 290,000 compounds, 0.17% hits. AID 1845; in the data active = inhibition above about 37%;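 also: 0% = vehicle and 100% = reference compound; higher means more ethidium bromide displaced from hairpin DNA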
HSF1 inhib: HSF1 inhibition | NIH3T3-HGL HSE-luciferase, MG132-induced, luminescence 8 h; active compounds read low | activity change, negative = inhibition, % at 7.5 µM (by protocol) | 300,000 compounds, 0.77% hits;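 active = more than half of replicate wells show activity change below -50%, luminescence cut by over half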;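 also: luciferase reports HSF-1 transcriptional activity via heat shock element; 0% = median of DMSO wells and -100% = zero luminescence signal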
HSF-1 act: increases HSF-1 driven luciferase reporter signal; NIH3T3-HGL HSF-1 luciferase reporter, MG132, 8 h; 100% = twice DMSO control signal; activation, % at 9 µM; AID 504408; 300,000 compounds, 1.7% hits;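 active = mean replicate activation of at least 50% with a set share of replicates each reaching 50%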;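 also: 0% = median of the neutral control wells and 100% = twice that signal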
NS3 helicase inh: inhibitors of Hepatitis C virus NS3 helicase; NS3 helicase DNA unwinding, Cy5 molecular beacon fluorescence; inhibition, % at 10.9 µM; 290,000 compounds, 0.56% hits;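 active = inhibition above the mean of all tested compounds plus 3 SD, set per campaign, cut at about 35% in these data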;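 also: 0% = DMSO wells and 100% = thioflavine S control wells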
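assay system = NS3 helicase fragment of HCV | buffer or medium = MOPS pH 6.5, MgCl2, DTT, Tween20, BSA | timing = 60 min unwinding reaction at 25 °C after ATP addition | signal = Cy5 beacon fluorescence read at start and 1 h | read-out basis = % inhibition of unwinding | control set = low DMSO, high thioflavine S at 110 µM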
* = called active by the depositor; x = no result given. Shown are actives, neighbours in structure and some others; about 3.9% of the full set was active somewhere.

SMILES	HSP90 refold inh	core dimer inh	DNA FID counter	HSF1 inhib	HSF-1 act	NS3 helicase inh
CCOc1ccc(CN(C)C(=O)CNC(=O)c2ccc3ccccc3c2)cc1OC	5.0	-1.6	-50.0	21.2	84.2*	35.0
O=c1[nH]c2c(=O)[nH]cnc2nc1-c1ccccc1	x	2.8	x	3.7	7.7	x
CCOC(=O)c1sc(NC(=O)Nc2ccccc2Cl)cc1C	-0.7	9.8	5.2	2.0	-7.2	-4.0
CCc1nc(SCCO)c2oc3ccccc3c2n1	0.6	0.9	-8.4	-7.2	-11.4	-3.2
COc1ccccc1CN1C(=O)CCC1(C)C(=O)NCc1cccnc1 (centres undefined)	-1.4	-2.2	-0.9	-8.3	4.9	-1.4
COc1cccc(NC(=O)c2ccc(NCCCN3CCC(C)CC3)c([N+](=O)[O-])c2)c1	1.9	-3.6	26.2	4.9	26.8	-6.7
COc1cc(C2NC(=S)NC(C)=C2C(=O)Nc2ccc(C)cc2)ccc1O (centres undefined)	4.3	-0.6	-1.7	43.1	83.7*	2.6
O=C(C1CCC1)N1CCc2cc(S(=O)(=O)N3CCN(c4ccccn4)CC3)ccc21	-0.3	19.9	-20.5	25.2	63.0*	-2.2
CCc1nnc(NC(=O)C2CCN(C(=O)c3ccco3)CC2)s1	0.2	-6.8	-6.1	-1.4	10.8	0.8
Cc1ccccc1C(=O)O/N=C(\N)c1ccc([N+](=O)[O-])cc1	-3.2	-3.2	-4.5	9.1	32.9	-17.2
CCOC(=O)c1c([N+](=O)[O-])c(C)[nH]c(=O)c1C#N	1.4	-11.1	-5.3	-8.0	-1.9	15.4
CN(C)C=NC(=O)c1cc(C(=O)c2ccc(C(C)(C)C)cc2)c[nH]1	3.7	3.2	-4.3	14.1	50.4*	-8.7
Cc1cccc(NC(=O)C[n+]2ccccc2)c1	-4.0	-4.7	2.8	8.0	-16.6	-4.3
Cc1cccn2c(=O)c(/C=C(\C#N)C(=O)NC3CCS(=O)(=O)C3)c(Oc3ccccc3Cl)nc12 (centres undefined)	4.5	0.5	-17.9	10.6	31.4	-6.6
CC(=O)N1CCC(N(CCN2CCOCC2)C(=S)Nc2ccc(C)cc2C)CC1	3.3	-1.9	-8.5	7.1	19.5	7.6
O=C(O)CCSc1ncnc2sc(-c3ccccc3)cc12	12.3	5.1	-13.8	-63.7*	-65.3	2.8
Cn1c(=Nc2ccc(N3CCOCC3)cc2)ccc2ccccc21	-2.8	-4.3	1.9	-11.0	-7.7	0.1
COc1ccc2cc(C(=O)/C=C/c3cc(OC)c(OC)c(OC)c3)ccc2c1	12.2	0.0	-35.4	54.6	95.0*	-14.4
BrC(=C\c1ccccc1)/C=N/N1CCN(c2ccccc2)CC1	-1.6	3.8	-20.9	107.0	162.5*	-11.2
O=c1c2ccccc2c(C=Nc2ccc(O)cc2)c(O)n1Cc1ccccc1	-4.2	1.8	1.4	54.6	79.1*	-0.9
CC(=O)Nc1ccc(S(=O)(=O)NCc2ccc(C(=O)NCc3ccc4c(c3)OCO4)cc2)cc1	3.5	-0.9	-12.7	-61.7*	-71.9	-4.4
CC(C)(C)Cc1nnc(NC(=O)c2ccc3c(c2)OCO3)s1	-2.0	-5.1	-9.0	25.8	58.1*	4.9
CC(C)CNS(=O)(=O)c1ccc(CCC(=O)Nc2ccc3c(c2)OCO3)cc1	16.7*	6.7	-13.5	2.2	-17.8	-4.1
O=C(Nc1cccc(S(=O)(=O)N2CCCCC2)c1)c1ccc([N+](=O)[O-])o1	-0.8	-1.1	1.7	55.6	73.5*	-4.9
CC(C)(C)c1cc(C(c2cccnc2)N2CCN(CCO)CC2)cc(C(C)(C)C)c1O (centres undefined)	-1.9	-8.9	-22.8	62.5	76.0*	-7.8
SMILES	HSP90 refold inh	core dimer inh	DNA FID counter	HSF1 inhib	HSF-1 act	NS3 helicase inh
COc1cccc(OC)c1C(=O)NNC(=O)c1cccc(COc2ccc3c(c2)CCC3)c1	10.5	-0.9	-27.9	-57.5*	-57.5	-8.7
O=C(CN1CCC(NC(=O)Cc2ccccc2)CC1)Nc1cccc2ccccc12	-0.9	1.5	-5.4	6.6	-0.3	-9.3
NS(=O)(=O)c1ccc(CNC(=O)c2ccccc2SCC(=O)N2CCCC2)cc1	x	1.9	x	1.5	26.1	x
O=C(Cn1nnc2ccccc21)c1ccc(Br)cc1	3.2	-3.3	-11.3	13.6	10.8	8.6
O=C(COc1ccccc1)Nc1ccc(S(=O)(=O)Nc2ccccn2)cc1	2.1	-8.7	-14.2	-5.8	-0.6	4.0
COC(=O)C1=CN(Cc2ccc(OC)c(OC)c2)C=C(C(=O)OC)C1c1ccccc1F	2.2	x	-36.3	-54.9*	-60.8	-28.3
COc1cc(OC)cc(C(=O)O/N=C(\N)c2ccccn2)c1	2.1	1.1	-3.9	29.5	55.0*	13.7
c1ccc(SCc2nc(-c3ccncc3)no2)cc1	-2.9	6.3	-6.4	44.1	72.6*	1.2
COc1ccc(/C=C(\C#N)c2nc3ccccc3[nH]2)cc1O	-2.6	x	-0.8	59.6	84.8*	20.6
O=C1NC(=S)N/C1=C/c1cccn1-c1ccc([N+](=O)[O-])cc1	-1.1	59.0*	0.2	-1.3	3.4	27.1
COC(=O)Nc1cc([N+](=O)[O-])ccc1OC	7.7	0.4	2.8	7.2	5.5	2.7
O=C(NCc1nnc(SCc2ccc(F)cc2)n1-c1ccccc1)C12CC3CC(CC(C3)C1)C2	0.1	6.3	-33.2	31.2	62.1*	-0.2
COC(=O)CCC(=O)c1ccc(OC)c(Cl)c1	x	-5.0	x	1.7	1.1	x
Cc1[nH]c2ccccc2c1C(=O)C(=O)N1CCN(C)CC1	2.2	3.1	-0.1	-2.7	-2.5	-12.1
O=C(Nc1cccc(O)c1)C(=O)Nc1ccccn1	37.0*	-13.5	-1.3	29.3	46.0	-1.8
O=C(NCc1nnc(SCc2ccc(C(F)(F)F)cc2)n1-c1ccccc1)C12CC3CC(CC(C3)C1)C2	0.3	11.7	-9.6	2.1	26.1	2.2
Cc1ccc2oc(=O)c(/C=C(\O)c3ccccc3)nc2c1	2.9	-5.6	-10.8	-2.4	-2.7	8.3
COC(=O)C1(Cc2ccccc2)NC(c2ccccc2C)C2C(=O)N(c3ccc4c(c3)OCO4)C(=O)C21 (centres undefined)	-1.4	21.3	-16.2	-73.3*	-79.9	-0.9
CCOc1ccc(C2c3cc(OC)c(OC)cc3CC(=O)N2c2ccccc2)cc1 (centres undefined)	-0.7	3.1	-33.9	4.3	18.2	-6.9
CC(=Nc1ccccc1)C1=C(O)CC(C)(C)CC1=O	-2.3	-0.5	3.4	-1.0	14.3	-8.4
O=C(O)c1ccccc1C(=O)Nc1nc(-c2ccc3ccccc3c2)cs1	-1.7	12.4	-36.7	-0.7	0.5	-3.2
COc1ccc2c(CC(=O)N[C@@H](Cc3ccccc3)C(=O)O)cc(=O)oc2c1C	5.0	x	-38.1	-3.2	-8.5	3.8
